Activity calls are given as the source filed them. The calls are words filed in the database; no cut-off is given here.
Legend:
[1] = Neurotoxicity in Wistar rat cerebellar granule neurons assessed as apoptotic cells at 0.01 uM after 24 hrs using propidium iodide and Hoescht 33342 staining; format: toxicity, cell-based; details: neuron
Procedure, shortened: (§1)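 Primary cerebellar granule neurons from 6-7-day-old Wistar rat pups, cultured 6-10 days at 37 °C. Cells exposed to compound for 24 h, then stained 20 min with Hoechst 33342 (5 μg/mL) and propidium iodide (1 μg/mL) in pH 7.3 buffer. At least 100 cells scored per treatment. Scoring: PI+ = late apoptotic/necrotic; PI− with condensed or fragmented nuclei = apoptotic; PI− with swollen, fragmented nuclei = early necrotic.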

T47D [2] = experiment: Inhibition of oxygen consumption in human T47D cells; format: functional, cell-based
Procedure, shortened: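 Oxygen consumption measured with a Clark-type electrode in non-permeabilized T47D cells. Rotenone served as the complex I reference. Data given as % inhibition versus untreated control, averaged over three independent experiments with SD.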

T47D [3] = experiment: Inhibition of electron transport protein complex 4-mediated cellular respiration in digitonin-permeabilized human T47D cells at 10 to 30 nM presence of succinate; format: cell-based
T47D [4] = experiment: Cytotoxicity against human T47D cells assessed as inhibition of cell proliferation after 48 hrs by SRB assay relative to control; format: functional; parameters: scale not given: the % may be the effect or the level left
T47D [5] = experiment: Inhibition of 1,10-phenanthroline-induced HIF-1 activation in human T47D cells at up to 10 uM by luciferase reporter gene assay; format: cell-based
Procedure, shortened: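 T47D cells carrying the pHRE3-TK-Luc HIF-1 luciferase reporter. HIF-1 induced chemically with 10 μM 1,10-phenanthroline. Compound tested at concentrations up to 10 μM.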

T47D [6] = experiment: Inhibition of electron transport protein complex 2-mediated cellular respiration in digitonin-permeabilized human T47D cells at 10 to 30 nM presence of succinate; format: cell-based
Procedure, shortened: (§2)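 Clark-type oxygen electrode used to follow O2 consumption in T47D cells permeabilized with 10 μM digitonin. Substrates and inhibitors added one after another at set times. For complex I, respiration was started with malate/pyruvate, compound (10 nM) was added, then succinate was added to feed complex II.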

T47D [7] = experiment: Inhibition of electron transport protein complex 3-mediated cellular respiration in digitonin-permeabilized human T47D cells at 10 to 30 nM presence of succinate; format: cell-based; procedure, shortened: as §2
T47D [8] = experiment: Inhibition of electron transport protein complex 1-mediated cellular respiration in digitonin-permeabilized human T47D cells at 10 nM presence of succinate; format: cell-based; procedure, shortened: as §2
T47D [9] = experiment: Inhibition of tumor angiogenesis in human T47D cells in normoxic conditioned medium at 10 nM by HUVEC-based tube formation assay; format: functional, cell-based
Procedure, shortened: (§3)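 Conditioned media collected from T47D cells treated for 16 h, normoxic or hypoxic (1% O2), with or without compound (10 nM). Media applied to HUVECs for tube formation. Relative tube length and branching points counted in three random fields, mean with SD. One-way ANOVA with Bonferroni post hoc test.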

T47D [10] = experiment: Reduction of hypoxia-induced GLUT1 mRNA expression in human T47D cells treated after 16 hrs of hypoxia by RT-PCR analysis; format: functional, cell-based
Procedure, shortened: (§4)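 T47D cells held at 1% O2 for 16 h with or without compound. Total RNA measured by real-time RT-PCR, normalized to 18S rRNA, and expressed relative to the normoxic control. Mean of two independent experiments.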

T47D [11] = experiment: Reduction of hypoxia-induced secreted VEGF protein level in human T47D cells after 16 hrs by ELISA; format: functional, cell-based
Procedure, shortened: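 T47D cells exposed to 1% O2 or 10 μM 1,10-phenanthroline for 16 h with or without compound. Secreted VEGF in conditioned medium measured by ELISA and normalized to cellular protein (micro BCA). Mean with SD, N = 3. One-way ANOVA with Bonferroni post hoc test.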

[12] = Neurotoxicity in Wistar rat cerebellar granule neurons assessed as cell death at 10 nM after 24 hrs using propidium iodide and Hoescht 33342 staining; format: toxicity, cell-based; details: neuron, 0.01 µM; procedure, shortened: as §1
MDA-MB-231 = experiment: Cytotoxicity against human MDA-MB-231 cells assessed as inhibition of cell proliferation after 48 hrs by SRB assay; format: functional, cell-based
T47D [13] = experiment: Inhibition of hypoxia-induced HIF-1 activation in human T47D cells at 0.1 to 1000 nM by luciferase reporter gene assay; format: cell-based
Procedure, shortened: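 T47D cells (DMEM/F12, 10% FBS) carrying the pHRE3-TK-Luc HIF-1 luciferase reporter were exposed to hypoxia (1% O₂) for 16 h with compound at 0.1, 0.3, 1, 3, 10, 30, 100 and 1000 nM. Cycloheximide at 100 μM served as positive control. Data are from one representative triplicate experiment, mean ± SD.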

T47D [14] = experiment: Inhibition of tumor angiogenesis in human T47D cells in conditioned medium at 10 nM treated after 16 hrs of hypoxia by HUVEC-based tube formation assay; format: functional, cell-based; procedure, shortened: as §3
T47D [15] = experiment: Inhibition of hypoxia-induced HIF-1alpha protein accumulation in human T47D cell nucleus at 10 to 100 nM treated after 4 hrs of hypoxia by Western blotting; format: functional, cell-based
Procedure, shortened: (§5)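 Nuclear extracts prepared from T47D cells held at 1% O2 for 4 h with or without compound. HIF-1α and HIF-1β protein levels determined by western blot.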

T47D [16] = experiment: Reduction of hypoxia-induced VEGF mRNA expression in human T47D cells treated after 16 hrs of hypoxia by RT-PCR analysis; format: functional, cell-based; procedure, shortened: as §4
T47D [17] = experiment: Inhibition of hypoxia-induced HIF-1beta protein accumulation in human T47D cell nucleus at 10 to 100 nM treated after 4 hrs of hypoxia by Western blotting; format: functional, cell-based; procedure, shortened: as §5
[18] = Neurotoxicity in Wistar rat cerebellar granule neurons assessed as attached dead cells at 0.1 uM after 24 hrs using propidium iodide and Hoescht 33342 staining; format: toxicity, cell-based; details: neuron; procedure, shortened: as §1
T47D [19] = experiment: Reduction of hypoxia-induced VEGF mRNA expression in human T47D cells at 0.1 uM treated after 16 hrs of hypoxia by RT-PCR analysis; format: functional, cell-based
Procedure, shortened: (§6)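 T47D cells were held at 1% O₂ for 16 h with or without compound. Total RNA was isolated and target mRNA was quantified by real-time RT-PCR, normalized to 18S rRNA, and expressed relative to the normoxic control. Values are averages of two independent experiments.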

T47D [20] = experiment: Reduction of hypoxia-induced GLUT1 mRNA expression in human T47D cells at 0.1 uM treated after 16 hrs of hypoxia by RT-PCR analysis; format: functional, cell-based; procedure, shortened: as §6
T47D [21] = experiment: Inhibition of electron transport protein complex 1-mediated cellular respiration in digitonin-permeabilized human T47D cells at 30 nM presence of succinate; format: cell-based

C=CC/C=C\Cc1csc(C(C)(C)[C@H](O)C/C=C\C(=C)CCNC(=O)OC)n1 [MYCOTHIAZOLE]
Activity [1]: 85%
inhibition (T47D [2]): Dose-dependent effect
inhibition (T47D [3]): inactive
Activity (T47D [4]): 55%
inhibition (T47D [5]): inactive
inhibition (T47D [6]): inactive
inhibition (T47D [7]): inactive
inhibition (T47D [8]): Active
inhibition (T47D [9]): inactive
inhibition (T47D [10]): Dose-dependent effect
Activity (T47D [11]): Active
Activity [12]: Toxic
Activity (MDA-MB-231): Active
inhibition (T47D [13]): Active
inhibition (T47D [14]): Active
inhibition (T47D [15]): Active
inhibition (T47D [16]): Dose-dependent effect
inhibition (T47D [17]): inactive

C=CC/C=C\Cc1csc(C(C)(C)[C@@H](C/C=C\C(=C)CCNC(=O)OC)OC(C)=O)n1
Activity (T47D [4]): 55%
inhibition (T47D [10]): Dose-dependent effect
Activity (MDA-MB-231): Active
inhibition (T47D [13]): Active
inhibition (T47D [16]): Dose-dependent effect

C=C(C)[C@H]1Cc2c(ccc3c2O[C@@H]2COc4cc(OC)c(OC)cc4[C@@H]2C3=O)O1 [ROTENONE]
Activity [18]: 60%
Activity [12]: Toxic

C=CC/C=C\Cc1csc(C(C)(C)[C@H](O)C/C=C/C(O)(CO)CCNC(=O)OC)n1 (stereo not given in full)
inhibition (T47D [19]): inactive
inhibition (T47D [20]): inactive
Activity (MDA-MB-231): Active
inhibition (T47D [13]): inactive
inhibition (T47D [21]): Active
